Measured values: ChEMBL document CHEMBL5038594, “Structural Fine-Tuning of Desmuramylpeptide NOD2 Agonists Defines Their In Vivo Adjuvant Activity” (J Med Chem, 2021)
Active and inactive are the calls of the source. No cut-off for these calls is given here.

Tests used:
[1] = test system: PBMC; experiment: Immunostimulatory activity in human PBMC cells assessed as increase in IL-8 production at 2 uM incubated for 18 hrs by flow cytometry analysis; type: functional, cell-based
Summary of the method: (§1)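 Human PBMCs from healthy donors, 1 × 10^6 cells/mL in RPMI 1640 with 10% FBS, treated with 2 μM compound or 0.1% DMSO, without or with LPS 10 ng/mL, for 18 h at 37 °C. Supernatant cytokines quantified by cytometric bead array (human inflammatory panel) on a flow cytometer against recombinant standards. Four independent donors. Repeated-measures one-way ANOVA with Dunnett.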

[2] = test system: Mus musculus; experiment: Immuno-adjuvant activity in NIH/OlaHsd mouse assessed as increase in ovalbumin specific […] associated IgG2a production in sera at 0.30 micromol administered subcutaneously on day 1 and as booster dose on day 21 with ovalbumin loaded neutral liposomes and measured 1 week post booster dose by ELISA; type: functional, organism-based; settings: dose 0.3 µmol, time 28.0 day
Summary of the method: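 Groups of 5 female NIH/OlaHsd mice, 2.0–2.5 months old, immunized with ovalbumin-loaded neutral liposomes (10 μg ovalbumin per dose) containing 0.30 μmol adjuvant per dose, plus one booster dose. Serum ovalbumin-specific IgG, IgG1 and IgG2a measured 1 week after the booster. Mean ± SEM of 5 mice.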

[3] = test system: PBMC; experiment: Immunostimulatory activity in human PBMC cells assessed as increase in IL-6 production at 2 uM incubated for 18 hrs by flow cytometry analysis; type: functional, cell-based; summary of the method: as §1
[4] = test system: K562; experiment: Cytotoxicity against human K562 cells cocultured with human PBMC cells assessed as inhibition of cell proliferation at 1 uM incubated with PBMC cells for 18 hrs followed by co-incubation with K562 cells for 4 hrs by SYTOX blue staining based flow cytometric analysis; type: functional
Summary of the method: (§2)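 Effector cells are freshly Ficoll-isolated human PBMCs, 4 × 10^5 per well, pretreated 18 h with compound or 0.1% DMSO. CFSE-labelled K562 or MEC1 targets, 1 × 10^4 per well, are then added at 40:1 effector:target ratio and co-incubated 4 h at 37 °C. Dead targets are CFSE+/Sytox blue+ by flow cytometry. Results are relative to vehicle. Duplicates; three (MEC1) or four (K562) independent experiments. One-way ANOVA with Dunnett.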

[5] = test system: PBMC; experiment: Immunostimulatory activity in human PBMC cells assessed as increase in IL-1beta production at 2 uM incubated for 18 hrs by flow cytometry analysis; type: functional, cell-based; summary of the method: as §1
[6] = test system: PBMC; experiment: Immunostimulatory activity in human PBMC cells assessed as increase in TNF-alpha production at 2 uM incubated for 18 hrs by flow cytometry analysis; type: functional, cell-based; summary of the method: as §1
[7] = Cytotoxicity against HEK-Blue hNOD2 cells assessed as reduction in metabolic activity at 20 uM incubated for 18 hrs by MTS assay; type: toxicity, cell-based; settings: human, hek-blue hnod2, 18 h
Summary of the method: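 HEK-Blue NOD2 cells, 40 000 per well, exposed to 20 μM compound or 0.1% DMSO for 18 h at 37 °C, 5% CO2. Metabolic activity measured by MTS (CellTiter 96 AQueous One) reagent. Duplicates, two independent biological replicates.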

[8] = test system: MEC1; experiment: Cytotoxicity against human MEC-1 cells cocultured with human PBMC cells assessed as inhibition of cell proliferation at 100 nM incubated with PBMC cells for 18 hrs followed by co-incubation with MEC-1 cells for 4 hrs by SYTOX blue staining based flow cytometric analysis; type: functional; summary of the method: as §2
[9] = test system: MEC1; experiment: Cytotoxicity against human MEC-1 cells cocultured with human PBMC cells assessed as inhibition of cell proliferation at 10 uM incubated with PBMC cells for 18 hrs followed by co-incubation with MEC-1 cells for 4 hrs by SYTOX blue staining based flow cytometric analysis; type: functional; summary of the method: as §2
[10] = test system: Mus musculus; experiment: Immuno-adjuvant activity in NIH/OlaHsd mouse assessed as increase in ovalbumin specific IgG production in sera at 0.15 micromol administered subcutaneously on day 1 and as booster dose on day 21 and 28 with ovalbumin loaded liposomes by ELISA; type: functional, organism-based; settings: dose 0.15 µmol, time 28.0 day
Summary of the method: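 Groups of 5 female NIH/OlaHsd mice, 2.0–2.5 months old, immunized with ovalbumin-loaded liposomes (10 μg ovalbumin per dose) containing 0.15 μmol adjuvant per dose. Liposomes were neutral (PC–cholesterol 7:5), anionic (PC–cholesterol–dicetylphosphate 7:5:1) or mannosylated (PC–cholesterol–mannose-PEG-PA 7:5:0.5). Serum ovalbumin-specific IgG, IgG1 and IgG2a measured 1 week after the second booster. Mean ± SEM.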

[11] = test system: MEC1; experiment: Cytotoxicity against human MEC-1 cells cocultured with human PBMC cells assessed as inhibition of cell proliferation at 1 uM incubated with PBMC cells for 18 hrs followed by co-incubation with MEC-1 cells for 4 hrs by SYTOX blue staining based flow cytometric analysis; type: functional; summary of the method: as §2

## CCCCCCCCCCCCCCCCCC(=O)Oc1ccc(/C=C/C(=O)NCC(=O)N[C@H](C(=O)N[C@H](CCC(=O)OCC)C(=O)OCC)C(C)C)cc1OC
[1]
  Activity: inactive
[2]
  Activity: Active
[3]
  Activity: inactive
[4]
  Activity: Active
[5]
  Activity: inactive
[6]
  Activity: inactive
[7]
  Activity: Non-Toxic
[8]
  Activity: inactive
[9]
  Activity: Active
[10]
  Activity: Active
[11]
  Activity: inactive
